{"source": "paper PMC8367020", "about": "(Journal of the American Chemical Society, 2021)", "key": {"[1]": {"molecular_target": "T1, hOAT (Homo sapiens, UniProt P04181)", "T1 sequence (P04181 26-439)": "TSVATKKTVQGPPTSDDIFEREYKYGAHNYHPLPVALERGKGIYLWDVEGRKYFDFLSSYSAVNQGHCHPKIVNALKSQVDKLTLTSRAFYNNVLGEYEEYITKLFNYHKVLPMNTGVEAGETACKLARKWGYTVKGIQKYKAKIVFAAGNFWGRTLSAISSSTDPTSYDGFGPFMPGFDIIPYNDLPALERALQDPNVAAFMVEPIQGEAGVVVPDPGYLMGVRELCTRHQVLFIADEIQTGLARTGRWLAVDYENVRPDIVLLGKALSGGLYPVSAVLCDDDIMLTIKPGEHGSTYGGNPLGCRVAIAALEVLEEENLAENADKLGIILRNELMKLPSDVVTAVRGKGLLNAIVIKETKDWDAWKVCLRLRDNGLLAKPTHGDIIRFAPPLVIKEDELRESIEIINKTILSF", "assay": "Time-dependent inactivation kinetics of hOAT", "assay_type": "biochemical"}, "[2]": {"molecular_target": "T2, GABA-AT (Sus scrofa, UniProt P80147)", "T2 sequence (P80147 29-500)": "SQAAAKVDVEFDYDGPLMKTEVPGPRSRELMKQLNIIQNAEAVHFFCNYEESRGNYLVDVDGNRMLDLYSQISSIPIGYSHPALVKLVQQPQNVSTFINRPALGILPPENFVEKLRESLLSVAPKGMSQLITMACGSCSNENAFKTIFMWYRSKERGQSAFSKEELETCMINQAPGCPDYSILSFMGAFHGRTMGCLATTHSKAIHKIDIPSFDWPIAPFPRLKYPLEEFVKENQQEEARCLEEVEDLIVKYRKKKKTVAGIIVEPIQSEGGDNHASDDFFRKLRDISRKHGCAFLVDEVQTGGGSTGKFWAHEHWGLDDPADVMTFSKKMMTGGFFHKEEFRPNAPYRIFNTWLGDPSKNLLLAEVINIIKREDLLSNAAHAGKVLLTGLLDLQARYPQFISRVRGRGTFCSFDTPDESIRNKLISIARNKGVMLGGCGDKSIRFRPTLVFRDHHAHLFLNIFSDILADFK", "assay": "Reversible inhibition of GABA-AT", "assay_type": "biochemical", "details": "Ki = IC50/(1+[S]/Km)"}, "[3]": {"molecular_target": "T2, GABA-AT", "details": "cited from earlier work"}, "[4]": {"molecular_target": "T1, hOAT", "details": "cited from earlier work"}, "[5]": {"molecular_target": "T1, hOAT", "details": "cited from earlier work", "remark": "listed apart in the source"}, "[6]": {"tested_on": "aspartate aminotransferase (Asp-AT)", "details": "up to 4 mM; cited from earlier work"}, "[7]": {"tested_on": "alanine aminotransferase (Ala-AT)", "details": "up to 4 mM; cited from earlier work"}, "[8]": {"tested_on": "human-derived HCC mouse model", "details": "0.1 and 1.0 mg/kg; po; cited from earlier work"}, "[9]": {"molecular_target": "T1, hOAT", "details": "cited from earlier work", "remark": "listed apart in the source"}, "[10]": {"molecular_target": "T1, hOAT", "assay": "Partition ratio determination with hOAT", "assay_type": "biochemical", "details": "in the presence of α-KG, partition ratio = turnover number −1"}, "[11]": {"tested_on": "aspartate aminotransferase (Asp-AT)", "assay": "Inhibition of Asp-AT", "assay_type": "biochemical", "details": "at concentrations up to 10 mM"}, "[12]": {"tested_on": "alanine aminotransferase (Ala-AT)", "assay": "Inhibition of Ala-AT", "assay_type": "biochemical", "details": "at concentrations up to 10 mM"}, "[13]": {"molecular_target": "T1, hOAT", "assay": "48-hour time-dependent dialysis of inactivated hOAT", "assay_type": "biochemical", "details": "48-hour dialysis against buffer with excess PLP and α-KG"}, "[14]": {"molecular_target": "T1, hOAT", "assay": "Denaturing intact protein mass spectrometry of hOAT inactivated by 6", "assay_type": "binding", "method_in_brief": "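Intact hOAT fully inactivated by the test compound was analysed by denaturing intact-protein mass spectrometry, with untreated hOAT run alongside as a control. The added mass was read as the shift from the unmodified protein and compared with theoretical adduct masses.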"}, "[15]": {"molecular_target": "T1, hOAT", "assay": "Stopped-flow transient-state spectrophotometry of hOAT reacting with 6", "assay_type": "biochemical", "method_in_brief": "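Stopped-flow at 10 °C. hOAT (6.94 µM final) was mixed with the test compound (e.g. 1040 µM final; several concentrations). CCD absorbance at 250–800 nm over 0.0137–9843 s came from spliced, averaged short- and long-time datasets, deconvolved by SVD. The 420 nm traces were fitted to three exponentials, and first-phase kobs was fitted against concentration. Quinonoid accumulation assumed ε ~30 mM−1cm−1.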"}, "[16]": {"details": "hOAT inactivation, mean and standard error"}}, "note": "Values joined by “and” are separate entries in the source; they are usually repeats but may differ in a detail not shown here. Equal values may be shown once. Read-outs that look alike come from different tables or passages of the source. Marks after values point to notes of the source that are not given here."}
{"smiles": "N[C@H]1C[C@@H](C(=O)O)CC1=C(C(F)(F)F)C(F)(F)F", "note": "[Compound 1, (1S,3S)-3-amino-4-(hexafluoropropan-2-ylidenyl)cyclopentane-1-carboxylic acid]", "values": [{"measurement": "kinact/KI", "setting": "[1]; hOAT inactivation efficiency", "value": "16.7 ± 6.7", "unit": "M⁻¹ s⁻¹"}, {"measurement": "Ki", "setting": "[1]; [16]", "value": "0.09 ± 0.03", "unit": "mM"}, {"measurement": "kinact", "setting": "[1]; [16]", "value": "0.09 ± 0.01", "unit": "min⁻¹"}, {"measurement": "Ki", "setting": "[2]", "value": "5.2 ± 0.6", "unit": "mM"}, {"measurement": "Ki", "setting": "[3]; GABA-AT, weak reversible inhibition", "value": 4.2, "unit": "mM"}, {"measurement": "inhibition of GABA-AT (in words)", "setting": "[3]; preliminary screening", "value": "millimolar reversible inhibition"}, {"measurement": "Partition ratio", "setting": "[4]", "value": "12 ± 1^b"}, {"measurement": "Fluoride ion release", "setting": "[5]", "value": "79 ± 2^b eq."}, {"measurement": "inhibition of Asp-AT", "setting": "[6]", "value": "no inhibition"}, {"measurement": "inhibition of Ala-AT", "setting": "[7]", "value": "no inhibition"}, {"measurement": "serum AFP levels", "setting": "[8]", "value": "remarkably decreased"}, {"measurement": "tumor growth", "setting": "[8]", "value": "inhibited tumor growth"}]}
{"smiles": "N[C@H]1C=C(C(=O)O)CCC1(F)F", "note": "[Compound 2, (S)-3-amino-4,4-difluorocyclohex-1-enecarboxylic acid, reference compound]", "values": [{"measurement": "improvement in inactivation efficiency (kinact/KI) against hOAT compared to 1", "setting": "[9]; versus compound 1", "value": 23, "unit": "fold"}]}
{"smiles": "N[C@H]1C[C@@H](C(=O)O)CC1(F)F", "note": "[Compound 4, (1R,4S)-4-amino-3,3-difluorocyclopentanecarboxylic acid]", "values": [{"measurement": "Ki", "setting": "[1]", "value": "4 ± 1", "unit": "mM"}, {"measurement": "Ki", "setting": "[9]; hOAT inactivation", "value": 7.8, "unit": "mM"}]}
{"smiles": "N[C@H]1C=C(C(=O)O)CC1(F)F", "note": "[Compound 6, (S)-3-amino-4,4-difluorocyclopent-1-enecarboxylic acid]", "values": [{"measurement": "Ki", "setting": "[1]", "value": "0.06 ± 0.03", "unit": "mM"}, {"measurement": "kinact/KI", "setting": "[1]", "value": 21.7, "unit": "M⁻¹ s⁻¹"}, {"measurement": "improvement in inactivation efficiency (kinact/KI)", "setting": "[1]; 6 versus 4, hOAT", "value": 400, "unit": "fold"}, {"measurement": "Partition ratio", "setting": "[10]", "value": "34 and 34 ± 0"}, {"measurement": "inhibition of Asp-AT", "setting": "[11]", "value": "did not show noticeable inhibition"}, {"measurement": "inhibition of Ala-AT", "setting": "[12]", "value": "did not show noticeable inhibition"}, {"measurement": "residual activity of hOAT after dialysis", "setting": "[13]", "value": "unchanged"}, {"measurement": "hOAT in apo-enzyme state", "setting": "[14]; denaturing MS conditions at pH 2.5", "value": "approximately 84%"}, {"measurement": "hOAT covalently modified", "setting": "[14]; denaturing MS, hOAT fully inactivated by 6, mass increase 370.07 Da", "value": "~ 16%"}, {"measurement": "rate of quinonoid decay", "setting": "[15]", "value": 0.09, "unit": "s⁻¹"}, {"measurement": "rate of second external aldimine formation (bimolecular)", "setting": "[15]; 420 nm", "value": 6200, "unit": "M⁻¹ s⁻¹"}, {"measurement": "rate constant of final phase", "setting": "[15]; external aldimine decay with increase at ~275 nm", "value": 0.007, "unit": "s⁻¹"}, {"measurement": "rate of quinonoid species accumulation", "setting": "[15]; ~560 nm", "value": 0.4, "unit": "s⁻¹"}]}
